Data from the M2OR odorant receptor database.
Residue numbers refer to the chain shown, from its start.

Key:
Conditions in all cases: stereoisomer not certain
[1] = biological target: T1, OR2A7 (Homo sapiens) (UniProt Q96R45)
T1 sequence (whole entry): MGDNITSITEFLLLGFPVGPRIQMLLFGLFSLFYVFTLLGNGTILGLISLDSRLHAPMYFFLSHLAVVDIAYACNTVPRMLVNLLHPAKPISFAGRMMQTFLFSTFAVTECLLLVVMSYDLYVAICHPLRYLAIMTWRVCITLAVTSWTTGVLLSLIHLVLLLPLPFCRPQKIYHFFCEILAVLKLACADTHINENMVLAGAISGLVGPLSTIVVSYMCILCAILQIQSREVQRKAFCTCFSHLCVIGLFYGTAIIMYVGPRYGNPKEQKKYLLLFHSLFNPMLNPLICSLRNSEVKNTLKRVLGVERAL
In short: (§1)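 Whether a receptor–molecule pair is responsive (active) rests on the original authors' judgment that its measured signal was statistically different from baseline. Pairs without that judgment are non-responsive (inactive). Sources used varied assay methods, commonly transient luciferase assays in mammalian cell lines.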

[2] = biological target: T2, OR2A12 (Homo sapiens) (UniProt Q8NGT7)
T2 sequence (whole entry): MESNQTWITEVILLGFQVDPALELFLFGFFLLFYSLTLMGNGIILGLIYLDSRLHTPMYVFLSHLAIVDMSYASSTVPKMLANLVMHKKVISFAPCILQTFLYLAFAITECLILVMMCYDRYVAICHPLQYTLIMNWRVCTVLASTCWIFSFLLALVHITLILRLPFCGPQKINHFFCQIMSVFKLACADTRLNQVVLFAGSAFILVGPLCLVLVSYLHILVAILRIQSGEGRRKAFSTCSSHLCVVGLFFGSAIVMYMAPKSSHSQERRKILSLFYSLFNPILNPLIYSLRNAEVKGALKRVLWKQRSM
In short: as §1

[3] = biological target: T3, OR2A14 (Homo sapiens) (UniProt Q96R47)
T3 sequence (whole entry): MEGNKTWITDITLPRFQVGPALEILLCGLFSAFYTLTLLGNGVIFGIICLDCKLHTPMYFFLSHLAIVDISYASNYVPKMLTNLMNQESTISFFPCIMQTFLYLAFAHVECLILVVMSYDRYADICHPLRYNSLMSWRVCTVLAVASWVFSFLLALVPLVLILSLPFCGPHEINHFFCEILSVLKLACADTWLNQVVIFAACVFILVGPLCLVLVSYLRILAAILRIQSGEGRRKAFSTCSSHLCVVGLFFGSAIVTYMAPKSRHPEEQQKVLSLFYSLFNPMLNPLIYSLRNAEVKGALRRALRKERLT
In short: as §1

[4] = biological target: T4, OR2A2 (Homo sapiens) (UniProt Q6IF42)
T4 sequence (whole entry): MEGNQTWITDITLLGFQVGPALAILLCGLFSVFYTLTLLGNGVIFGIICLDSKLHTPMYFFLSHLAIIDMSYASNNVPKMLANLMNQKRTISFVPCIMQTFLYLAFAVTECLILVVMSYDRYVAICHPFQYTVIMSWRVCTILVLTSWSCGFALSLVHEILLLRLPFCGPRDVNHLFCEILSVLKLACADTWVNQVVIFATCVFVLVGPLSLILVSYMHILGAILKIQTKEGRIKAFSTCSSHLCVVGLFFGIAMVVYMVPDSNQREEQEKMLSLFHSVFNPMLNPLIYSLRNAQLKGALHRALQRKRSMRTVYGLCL
In short: as §1

[5] = biological target: T5, OR2A25 (Homo sapiens) (UniProt A4D2G3)
T5 sequence (whole entry): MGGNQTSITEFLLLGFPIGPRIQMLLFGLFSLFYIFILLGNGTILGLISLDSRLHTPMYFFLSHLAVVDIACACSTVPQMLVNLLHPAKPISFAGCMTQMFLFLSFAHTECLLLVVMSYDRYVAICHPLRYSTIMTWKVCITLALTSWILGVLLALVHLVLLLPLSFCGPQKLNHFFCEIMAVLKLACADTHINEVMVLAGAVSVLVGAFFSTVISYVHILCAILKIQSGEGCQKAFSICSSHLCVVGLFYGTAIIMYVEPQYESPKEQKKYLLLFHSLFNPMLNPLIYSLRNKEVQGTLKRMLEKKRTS
In short: as §1

[6] = biological target: T6, OR2A4 (Homo sapiens) (UniProt O95047)
T6 sequence (whole entry): T1 sequence (whole entry) with T9R, C238R, F250V
In short: as §1

[7] = biological target: T7, OR2A5 (Homo sapiens) (UniProt Q96R48)
T7 sequence (whole entry): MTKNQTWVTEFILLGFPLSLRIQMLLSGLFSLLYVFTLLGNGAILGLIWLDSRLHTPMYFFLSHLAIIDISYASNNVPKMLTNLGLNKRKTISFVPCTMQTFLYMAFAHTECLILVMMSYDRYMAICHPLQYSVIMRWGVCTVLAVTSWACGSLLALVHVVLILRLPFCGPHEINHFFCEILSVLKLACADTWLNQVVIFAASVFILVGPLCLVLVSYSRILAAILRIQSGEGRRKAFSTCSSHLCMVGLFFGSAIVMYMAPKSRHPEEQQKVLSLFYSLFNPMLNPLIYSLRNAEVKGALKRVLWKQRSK
In short: as §1

[8] = biological target: T8, OR2AE1 (Homo sapiens) (UniProt Q8NHA4)
T8 sequence (whole entry): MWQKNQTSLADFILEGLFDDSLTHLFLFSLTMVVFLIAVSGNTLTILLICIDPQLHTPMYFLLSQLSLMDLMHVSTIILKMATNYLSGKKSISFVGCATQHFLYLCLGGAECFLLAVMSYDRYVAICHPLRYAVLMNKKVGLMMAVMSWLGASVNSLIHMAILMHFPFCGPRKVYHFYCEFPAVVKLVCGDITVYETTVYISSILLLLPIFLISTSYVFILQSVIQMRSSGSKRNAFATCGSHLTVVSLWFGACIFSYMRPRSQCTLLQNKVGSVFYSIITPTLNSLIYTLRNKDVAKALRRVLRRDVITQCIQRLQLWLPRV
In short: as §1

[9] = biological target: T9, OR2AG1 (Homo sapiens) (UniProt Q9H205)
T9 sequence (whole entry): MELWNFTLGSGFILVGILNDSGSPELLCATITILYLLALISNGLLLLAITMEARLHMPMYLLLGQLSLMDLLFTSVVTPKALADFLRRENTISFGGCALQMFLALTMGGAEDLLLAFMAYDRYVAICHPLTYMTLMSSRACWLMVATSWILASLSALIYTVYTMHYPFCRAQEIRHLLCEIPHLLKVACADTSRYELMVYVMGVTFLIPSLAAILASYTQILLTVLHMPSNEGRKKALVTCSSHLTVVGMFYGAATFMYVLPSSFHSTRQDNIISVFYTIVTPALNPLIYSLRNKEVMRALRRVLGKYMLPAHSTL
In short: as §1

[10] = biological target: T10, OR2AG2 (Homo sapiens) (UniProt A6NM03)
T10 sequence (whole entry): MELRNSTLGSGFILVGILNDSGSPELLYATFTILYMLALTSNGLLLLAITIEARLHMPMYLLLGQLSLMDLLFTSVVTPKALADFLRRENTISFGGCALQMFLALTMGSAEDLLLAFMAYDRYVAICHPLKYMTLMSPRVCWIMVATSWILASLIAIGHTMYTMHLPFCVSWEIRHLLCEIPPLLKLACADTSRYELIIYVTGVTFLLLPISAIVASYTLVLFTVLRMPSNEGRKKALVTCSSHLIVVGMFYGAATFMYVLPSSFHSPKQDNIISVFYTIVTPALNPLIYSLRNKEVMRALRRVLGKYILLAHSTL
In short: as §1

[11] = biological target: T11, OR2AJ1 (Homo sapiens) (UniProt Q8NGZ0)
T11 sequence (whole entry): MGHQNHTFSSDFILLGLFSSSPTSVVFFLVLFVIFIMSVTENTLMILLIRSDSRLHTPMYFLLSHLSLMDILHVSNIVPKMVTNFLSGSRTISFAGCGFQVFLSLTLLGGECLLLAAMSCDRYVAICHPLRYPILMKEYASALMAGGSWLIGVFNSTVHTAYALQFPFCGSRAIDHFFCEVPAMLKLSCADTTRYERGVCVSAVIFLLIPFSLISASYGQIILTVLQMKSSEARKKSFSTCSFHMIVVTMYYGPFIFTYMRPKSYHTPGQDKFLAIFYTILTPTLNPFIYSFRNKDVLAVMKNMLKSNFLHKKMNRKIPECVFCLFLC
In short: as §1

[12] = biological target: T12, OR2AK2 (Homo sapiens) (UniProt Q8NG84)
T12 sequence (whole entry): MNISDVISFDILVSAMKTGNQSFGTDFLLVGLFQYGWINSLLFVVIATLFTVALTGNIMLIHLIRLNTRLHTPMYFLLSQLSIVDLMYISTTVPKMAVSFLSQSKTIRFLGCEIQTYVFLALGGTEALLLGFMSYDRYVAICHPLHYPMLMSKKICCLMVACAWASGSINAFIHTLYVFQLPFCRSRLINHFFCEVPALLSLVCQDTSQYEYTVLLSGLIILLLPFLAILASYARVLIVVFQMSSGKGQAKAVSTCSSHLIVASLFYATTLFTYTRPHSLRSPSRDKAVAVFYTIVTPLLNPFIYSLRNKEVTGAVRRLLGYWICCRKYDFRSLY
In short: as §1

[13] = biological target: T13, OR2AP1 (Homo sapiens) (UniProt Q8NGE2)
T13 sequence (whole entry): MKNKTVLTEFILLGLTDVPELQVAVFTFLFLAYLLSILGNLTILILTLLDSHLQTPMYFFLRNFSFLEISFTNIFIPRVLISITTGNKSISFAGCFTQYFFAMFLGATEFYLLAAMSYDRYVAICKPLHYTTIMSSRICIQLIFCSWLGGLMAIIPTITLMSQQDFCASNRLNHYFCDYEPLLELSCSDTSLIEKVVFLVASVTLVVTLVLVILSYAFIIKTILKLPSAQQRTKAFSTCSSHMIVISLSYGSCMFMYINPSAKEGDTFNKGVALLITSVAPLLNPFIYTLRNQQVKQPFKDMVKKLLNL
In short: as §1

[14] = biological target: T14, OR2AT4 (Homo sapiens) (UniProt A6NND4)
T14 sequence (whole entry): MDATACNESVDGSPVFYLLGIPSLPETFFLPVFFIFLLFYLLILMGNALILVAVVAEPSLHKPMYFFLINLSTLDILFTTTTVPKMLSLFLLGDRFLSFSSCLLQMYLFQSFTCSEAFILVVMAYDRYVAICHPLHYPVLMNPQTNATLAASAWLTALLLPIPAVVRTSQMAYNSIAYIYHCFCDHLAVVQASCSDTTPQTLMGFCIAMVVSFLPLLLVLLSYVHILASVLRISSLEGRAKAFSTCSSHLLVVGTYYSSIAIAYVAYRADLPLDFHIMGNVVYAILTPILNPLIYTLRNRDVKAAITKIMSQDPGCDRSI
In short: as §1

[15] = biological target: T15, OR2B11 (Homo sapiens) (UniProt Q5JQS5)
T15 sequence (whole entry): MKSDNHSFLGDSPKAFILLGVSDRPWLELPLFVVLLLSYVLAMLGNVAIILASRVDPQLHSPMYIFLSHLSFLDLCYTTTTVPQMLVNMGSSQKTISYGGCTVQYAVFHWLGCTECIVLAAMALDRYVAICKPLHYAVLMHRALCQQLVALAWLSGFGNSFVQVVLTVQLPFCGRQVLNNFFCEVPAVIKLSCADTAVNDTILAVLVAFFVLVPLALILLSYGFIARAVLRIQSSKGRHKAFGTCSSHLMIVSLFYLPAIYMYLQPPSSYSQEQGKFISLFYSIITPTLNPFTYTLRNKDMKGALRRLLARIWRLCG
In short: as §1

[16] = biological target: T16, OR2B2 (Homo sapiens) (UniProt Q9GZK3)
T16 sequence (whole entry): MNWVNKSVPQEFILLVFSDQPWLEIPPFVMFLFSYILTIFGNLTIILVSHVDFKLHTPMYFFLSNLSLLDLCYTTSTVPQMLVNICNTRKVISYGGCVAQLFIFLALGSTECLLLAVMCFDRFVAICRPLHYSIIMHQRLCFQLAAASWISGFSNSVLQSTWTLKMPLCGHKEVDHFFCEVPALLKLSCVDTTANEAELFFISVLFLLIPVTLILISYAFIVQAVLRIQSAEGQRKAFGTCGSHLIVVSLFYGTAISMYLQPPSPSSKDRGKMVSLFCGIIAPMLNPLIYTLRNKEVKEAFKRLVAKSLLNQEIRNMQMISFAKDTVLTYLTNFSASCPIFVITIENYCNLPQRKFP
In short: as §1

[17] = system: T17, OR2A1 T73A R74C S168C
T17 sequence (whole entry): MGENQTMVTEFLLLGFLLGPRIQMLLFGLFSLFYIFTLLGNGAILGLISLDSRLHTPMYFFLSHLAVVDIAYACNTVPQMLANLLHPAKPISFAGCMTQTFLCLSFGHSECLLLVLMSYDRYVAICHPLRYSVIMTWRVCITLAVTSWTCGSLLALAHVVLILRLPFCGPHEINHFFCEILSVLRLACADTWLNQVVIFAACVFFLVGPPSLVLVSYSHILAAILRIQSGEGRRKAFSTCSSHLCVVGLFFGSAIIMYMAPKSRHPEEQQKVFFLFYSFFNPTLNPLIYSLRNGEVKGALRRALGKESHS
In short: as §1

[18] = system: T18, OR2A2
T18 sequence (whole entry): T4 sequence (whole entry) with F280L
In short: as §1

[19] = system: T19, OR2A5 I126V A202S A255T
T19 sequence (whole entry): T7 sequence (whole entry) with I126V, A202S, A255T
In short: as §1

[20] = system: T20, OR2A7
T20 sequence (whole entry): T1 sequence (whole entry) with T9R
In short: as §1

Measured: odorant receptor agonist call

CCCCCCCCCC(=O)OC
inactive: [1]

CCCCCCCCCCCCCCCC(=O)OC
inactive: [1]

CCC(S)C(C)CO (stereo not drawn)
not listed: [17] | [18] | [19] | [20]
inactive: all other assays above

CCCCCCC(=O)[O-].[H+]
inactive: [1]

CC1=NC(C)C(C)S1 (stereo not drawn)
not listed: [11]
inactive: all other assays above
